T cell modulator = modulates CD8 T cell binding to vesicles. hit rate 0.068% among 330,000. response (vesicle binding), % at 7 µM. 2C CD8+ T cell-vesicle binding, flow cytometry; active compounds read low;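 active means response, share of CD8 T cells binding vesicles, and their 90th percentile fluorescence all below set limits, cut at about 80% in these data, passing the limit was not always enough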;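 further: values below 100% mean blocked vesicle binding to the CD8+ T cells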
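Read-out – percent CD8+ FL2 mean versus row control · System – murine 2C transgenic CD8+ T lymphocytes · Times – 1.5 h cell–vesicle binding at 37 °C, then 20 min icy labelling · Control set – naked vesicles low, QL9 vesicles with vehicle high · Detection – cytometric PE anti-B7-1 and Alexa647 anti-CD8 signals after 1% paraformaldehyde fixation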
NR3A LBD binder = modulates the human NR3A ligand-binding domain; NR3A LBD differential scanning fluorimetry, Tm shift; 0% = protein alone, 100% = glycine-bound protein; AID 1259313; Tm shift relative to glycine control, % at 25 µM; hit rate 2.5% among 340,000;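 active means melting temperature shift of at least 10% of the positive control shift, at one fixed dose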
Rtt109 Vps75 = inhibitors of Candida albicans Rtt109/Vps75 histone acetyltransferase | hit rate 0.16% among 330,000 | Q5AAJ8 | AID 540336 | inhibition, % at 34.9 µM | purified Rtt109/Vps75, ThioGlo CoA-SH fluorescence, 4 h;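 active means inhibition of at least 50% in every replicate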
GASC-1 inh = inhibitors of human GASC-1 (JMJD2C) demethylase; Q9H3R0; inhibition, % at 2.35 µM; hit rate 0.069% among 330,000; AID 2099; GST-JMJD2C(1-420) H3K9me3 demethylation, DELFIA europium;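 active means more than half of a compound's replicate wells show inhibition beyond 50%, single wells judged on their own value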;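 further: signal counts dimethyl H3K9 product captured on neutravidin plate; 0% = median of DMSO wells and 100% = 0.3 times that DMSO median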
Target sequence (Q9H3R0 1-420 limits assumed): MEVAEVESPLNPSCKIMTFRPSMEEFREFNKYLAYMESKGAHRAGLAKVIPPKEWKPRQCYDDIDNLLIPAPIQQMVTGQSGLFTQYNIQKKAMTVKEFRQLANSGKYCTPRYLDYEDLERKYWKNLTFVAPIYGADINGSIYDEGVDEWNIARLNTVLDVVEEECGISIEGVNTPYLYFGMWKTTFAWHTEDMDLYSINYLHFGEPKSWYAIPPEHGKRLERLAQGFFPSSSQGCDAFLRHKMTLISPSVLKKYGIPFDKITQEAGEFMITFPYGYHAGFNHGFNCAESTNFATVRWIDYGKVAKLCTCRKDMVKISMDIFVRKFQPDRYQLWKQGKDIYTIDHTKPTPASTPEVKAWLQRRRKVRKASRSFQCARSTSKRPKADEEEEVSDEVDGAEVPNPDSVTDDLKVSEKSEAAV
* marks the source's active call; other numbers are inactive results; i = inactive; . = not tested or not shown. Sampled rows, rich in hits. Any-hit rate of the full collection: about 2.8%.

SMILES	T cell modulator	NR3A LBD binder	Rtt109 Vps75	GASC-1 inh
Cc1cc2c(cc1C)CSC(c1ccc3ccccc3c1O)SC2	321	15*	-10	5
O=C(N/N=C/c1ccc(C(F)(F)F)cc1)c1ccc(O)cc1	350	12*	4	5
COc1cc(C)c(C)cc1S(=O)(=O)N1CCN(Cc2ccccc2)CC1	176	-1	-4	5
c1ccc2[nH]c(-c3cnco3)cc2c1	723	11*	-1	-1
Cc1ccccc1-c1nc(-c2ccc(NC(=O)c3cccs3)cc2)no1	193	42*	-9	-1
COc1ccccc1-n1c(SCC(=O)NC2CCS(=O)(=O)C2)nc2cc([N+](=O)[O-])ccc21 (stereo not given)	283	0	-24	5
O=C(NNc1ccccc1)NC(Cc1ccccc1)C(=O)O (stereo not given)	.	1	-3	.
COc1ccc(NC(=O)CSc2nc3ccc(OC)cc3[nH]2)cc1	194	-6	23	5
Cc1nnc(NC(=O)c2ccc(N3CCCC3=O)cc2)s1	.	1	-3	.
COc1ccccc1CNC(=O)Cc1csc(NC(=O)Nc2ccccc2OC)n1	465	-9	-13	-3
CCOC(=O)c1sc(Nc2nc3c(F)cccc3s2)cc1C	140	29*	-1	15
COc1ccccc1-c1coc2c(CN3CCOCC3)c(O)ccc2c1=O	205	1	-6	-16
S=C(NCCN1CCOCC1)Nc1ccc(Cl)cc1Cl	649	12*	-4	-2
O=C(Nc1ccc(NC(=O)c2ccc3c(c2)OCCO3)cc1)c1ccccc1	412	12*	-5	2
O=C(O)c1ccccc1NCc1cccs1	609	-5	-12	-4
CC(C)(C)c1ccc(C(=O)N2CCCN(c3ccc([N+](=O)[O-])cn3)CC2)cc1	548	-1	-1	34
Cc1cc(Nc2ccc(F)c(F)c2)nc(-c2ccccc2O)n1	416	23*	-54	13
COc1ccccc1CCC(=O)Nc1cc(S(=O)(=O)N2CCOCC2)ccc1N1CCCC1	493	-3	-3	-4
CC(C)N1CC(C(=O)Nc2ccc(Br)c(Cl)c2)CC1=O (stereo not given)	220	1	6	69*
COC(=O)[C@]1(C)N[C@H](CN(C)C(=O)Nc2ccc(OC)cc2)[C@@H]2C(=O)N(C)C(=O)[C@@H]21	i	13*	-6	-53
C(=N\Nc1ncnc2ccccc12)/c1ccccc1	487	-45	10	10
CCOC(=O)/C(C#N)=N/Nc1ccc(S(=O)(=O)N2CCc3ccccc32)cc1	265	24*	2	-8
CCOC(=O)c1sc(NC(=O)Nc2cccc(Cl)c2)cc1C	204	24*	-1	9
COC(=O)c1ccc(NC(=O)CSc2ccccc2)cc1	252	-10	0	0
COC1OC(O)C(NC(=O)C(F)(F)F)CC1O (stereo not given)	.	1	6	.
SMILES	T cell modulator	NR3A LBD binder	Rtt109 Vps75	GASC-1 inh
CCc1cc(/C(Cc2ccccn2)=N\O)c(O)cc1O	418	1	13	-22
CC(C)OC(=O)C1OC1(C)c1ccccc1 (stereo not given)	.	1	4	.
N#Cc1c(NC(=O)CSc2nc(-c3ccccc3)cc(C(F)(F)F)n2)sc2c1CCC2	236	7	5	-12
O=C(NCCc1ccncc1)Nc1ccc(Cl)c(Cl)c1	419	18*	1	5
O=C(COC(=O)CCSc1ccc(Cl)cc1)NCCc1ccccc1	386	16*	3	-1
c1ccn2c(SCc3cn4ccsc4n3)nnc2c1	316	-1	-4	51*
Oc1cccc(C2c3[nH]c4ccccc4c3CCN2Cc2ccc3c(c2)CCO3)c1 (stereo not given)	364	11*	-9	-2
O=C(NCCc1ccc(C(F)(F)F)cc1)C1CCC(=O)N(CCc2cccc(F)c2)C1 (stereo not given)	269	14*	6	6
O=C(CN1C(=O)NC2(CCCC2)C1=O)Nc1cc(Cl)ccc1Oc1ccccc1	492	-2	0	-11
Cc1ccc(O)c(/C=N/NC(=O)CN2CCCC2)c1	124	-2	6	-5
O=C(COc1ccc(Cl)cc1Cl)Nc1ccc(C(=O)Nc2ccccc2C(=O)O)cc1	186	16*	17	-22
Oc1ccc(-c2csc(-c3c[nH]c4ccccc34)n2)c(O)c1	179	34*	-10	-4
O=C(NC1CCSc2ccccc21)c1cccc(OC(F)F)c1 (stereo not given)	476	-2	1	10
CCOc1ncccc1C(=O)Nc1cc(S(=O)(=O)N2CCCCC2)ccc1OC	202	3	5	.
O=C(CN1C(=O)C(=O)N(Cc2ccco2)C1=O)c1c[nH]c2ccccc12	282	-5	-1	1
Cc1ccc2[nH]c(=O)c(CN(Cc3cccs3)C(=S)NCc3ccco3)cc2c1	195	13*	2	0
CCc1cc(/C(Cc2ccc3ccccc3n2)=N\O)c(O)cc1O	508	29*	12	-31
Cc1ccc(NC(=O)c2cc(S(=O)(=O)NCCC3=CCCCC3)ccc2F)cc1	245	14*	14	44
COc1cc(CNCc2ccc(C)cc2)cc(OC)c1OC	190	-1	51*	2
Oc1ccccc1/C=N/NC(=S)NCCc1ccccc1	184	28*	-1	1
CC(C)c1c(C(=O)N/N=C/c2cccc(OCc3ccc(F)cc3)c2)nnn1-c1nonc1N	268	27*	6	-2
CCCCCCCCNS(=O)(=O)CCNCc1ccco1	.	-1	10	.
COCCCNC(=O)C1CCN(C(=O)c2cc3sccc3n2Cc2ccc(F)cc2)CC1	320	-2	13	-3
COc1cccc(OC)c1C(=O)Nc1ccc2c(c1)Cc1ccccc1-2	163	-3	-9	-5
CCOc1ccc(OCCC(=O)OC(C)C(=O)Nc2ccc(C(C)=O)cc2)cc1 (stereo not given)	411	20*	3	5
SMILES	T cell modulator	NR3A LBD binder	Rtt109 Vps75	GASC-1 inh
COc1ccc(-n2c(=S)[nH]c3cc(C(=O)Nc4ccc(C)c(F)c4)ccc3c2=O)c(OC)c1	354	13*	-3	-8
C/C(N)=C(/C#N)C(=O)CSc1nnc(SCc2ccc(Cl)cc2)s1	327	1	-2	-20
Fc1ccccc1NC(=S)Nc1ccc(Br)cc1	90	25*	5	-5
CC(C)c1ccc(Nc2nnc(SCC(=O)Nc3ncc(S(=O)(=O)c4ccc([N+](=O)[O-])cc4)s3)s2)cc1	203	13*	-12	1
CC(=O)c1cccc(NC(=O)C(=O)Nc2cccc3ccccc23)c1	361	62*	2	-7
O=S(=O)(Nc1ccc(-n2cnnn2)cc1)c1cccc(F)c1	.	0	-9	.
O=C1OCCN1C(=O)[C@H]1[C@H](c2ccc(F)cc2)C(c2cccc(Cl)c2)=NN1c1ccccc1	.	16*	3	.
COc1ccc(C)cc1NC(=O)COC(=O)c1c(C)nn(-c2ccccc2)c1C	548	0	5	-17
O=C(CSc1nc2ccccc2[nH]1)NC1CCCC1	371	-2	-3	5
Cc1ccc(NC(=O)C2CCN(S(=O)(=O)c3ccc(C(C)(C)C)cc3)CC2)cc1S(=O)(=O)N1CCOCC1	.	-9	5	.

Screening data as filed in PubChem BioAssay.
